Experimental data published in ChEMBL document CHEMBL3091459, “Inhibitory effect of the gallotannin corilagin on dextran sulfate sodium-induced murine ulcerative colitis” (J Nat Prod, 2013).
Activity calls are given as the source filed them. The rule behind the calls is not given here.

Experiments:
Type in all cases: functional, organism-based
Mus musculus [1] = assay: Antiinflammatory activity in ip dosed C57BL/6 mouse assessed as reduction of DSS-induced IL-6 production in colon administered qd on day 6 to 12 post DSS-challenge measured on day 13 by ELISA
How it was run: (§1)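 Colitis induced in male C57BL/6 mice with 2.0% (w/v) DSS drinking water for days 0–5, then ip once daily days 6–12 (saline vehicle); 8 mice/group. Day 13: colon homogenized in phosphate buffer with Tween-20, PMSF, benzethonium chloride, EDTA and aprotinin, spun 16000g 15 min at 4 °C. TNF-α, IL-1β, IL-6 and IL-10 measured by ELISA, normalized to Bradford protein, reported as pg/mg.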

Mus musculus [2] = assay: Antiinflammatory activity in DSS-treated C57BL/6 mouse assessed as effect on IL-10 production in colon at 7.5 to 30 mg/kg, ip qd administered on day 6 to 12 post DSS-challenge measured on day 13 by ELISA; how it was run: as §1
Mus musculus [3] = assay: Antiulcerative colitis activity in C57BL/6 mouse assessed as inhibition of DSS-induced shortening of colon length at 30 mg/kg, ip qd administered on day 6 to 12 post DSS-challenge measured on day 13; parameters: dose 30 mg/kg
How it was run: (§2)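 Mice (male C57BL/6, 20–24 g) drank 2.0% DSS for 5 days. Animals with weight loss, diarrhea and bleeding on day 6 were randomized and given ip doses once daily to day 12, saline as vehicle; n = 8. Colon length was measured after sacrifice on day 13.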

Mus musculus [4] = assay: Antiulcerative colitis activity in C57BL/6 mouse assessed as recovery of DSS-induced body weight loss at 7.5 to 30 mg/kg, ip qd administered on day 6 to 12 post DSS-challenge measured on day 8
How it was run: (§3)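 In male C57BL/6 mice given 2.0% (w/v) DSS in drinking water days 0–5, then dosed ip daily days 6–12 (n = 8), body weight was checked daily. Change was also taken as weight before induction minus weight just before sacrifice on day 13.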

Mus musculus [5] = assay: Antiulcerative colitis activity in C57BL/6 mouse assessed as attenuation of DSS-induced crypt destruction at 7.5 to 30 mg/kg, ip qd administered on day 6 to 12 post DSS-challenge measured on day 13 by hematoxylin/eosin staining-based assay
How it was run: (§4)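 DSS colitis (2.0% in drinking water, 5 days) in male C57BL/6 mice treated ip once daily days 6–12, n = 8. Day 13 colons opened, washed in ice-cold PBS, fixed overnight in 4% paraformaldehyde, paraffin-embedded. 5 μm sections stained with H&E and scored histologically, including inflammation severity.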

Mus musculus [6] = assay: Antiulcerative colitis activity in C57BL/6 mouse assessed as attenuation of DSS-induced lesions formation at 7.5 to 30 mg/kg, ip qd administered on day 6 to 12 post DSS-challenge measured on day 13 by hematoxylin/eosin staining-based assay; how it was run: as §4
Mus musculus [7] = assay: Antiapoptotic activity in C57BL/6 mouse assessed as reduction of DSS-induced cleaved caspase-9 level in colon at 7.5 to 30 mg/kg, ip qd administered on day 6 to 12 post DSS-challenge measured on day 13 by Western blotting analysis
How it was run: (§5)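 Male C57BL/6 mice (7–8 wk) given 2.0% (w/v) DSS in drinking water days 0–5. Colitic mice were selected on day 6 and dosed ip once daily, days 6–12, saline vehicle; n = 8/group. Day 13: colon homogenized in RIPA, 50 μg protein run on 10–12% SDS-PAGE. Blots probed for cleaved caspase-3/-9, detected by ECL, β-actin for loading, densitometry; n = 5.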

Mus musculus [8] = assay: Antiinflammatory activity in ip dosed C57BL/6 mouse assessed as reduction of DSS-induced IL-1beta production in colon administered qd on day 6 to 12 post DSS-challenge measured on day 13 by ELISA; how it was run: as §1
Mus musculus [9] = assay: Antiulcerative colitis activity in C57BL/6 mouse assessed as recovery of DSS-induced body weight loss at 7.5 to 30 mg/kg, ip qd administered on day 6 to 12 post DSS-challenge measured on day 9; how it was run: as §3
Mus musculus [10] = assay: Antiulcerative colitis activity in DSS-induced acute colitis C57BL/6 mouse model assessed as decrease in disease activity index at 15 to 30 mg/kg, ip qd administered on day 6 to 12 post DSS-challenge measured on day 13
Mus musculus [11] = assay: Antiinflammatory activity in ip dosed C57BL/6 mouse assessed as reduction of DSS-induced TNF-alpha production in colon administered qd on day 6 to 12 post DSS-challenge measured on day 13 by ELISA; how it was run: as §1
Mus musculus [12] = assay: Antiinflammatory activity in DSS-induced acute colitis C57BL/6 mouse model assessed as upregulation of IkappaB-alpha protein expression at 15 to 30 mg/kg, ip qd administered on day 6 to 12 post DSS-challenge measured on day 13 by Western blotting analysis
How it was run: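 Male C57BL/6 mice received 2.0% DSS water for 5 days, then daily ip dosing in saline on days 6–12. On day 13, colon tissue was homogenized in ice-cold RIPA (0.1 g/mL). 50 μg protein was blotted on nitrocellulose and probed for IκBα overnight at 4 °C. ECL detection, normalized to β-actin by densitometry; n = 5.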

Mus musculus [13] = assay: Antiulcerative colitis activity in ip dosed C57BL/6 mouse assessed as inhibition of DSS-induced shortening of colon length administered qd on day 6 to 12 post DSS-challenge measured on day 13; how it was run: as §2
Mus musculus [14] = assay: Antiulcerative colitis activity in C57BL/6 mouse assessed as attenuation of DSS-induced inflammatory cell infiltration at 7.5 to 30 mg/kg, ip qd administered on day 6 to 12 post DSS-challenge measured on day 13 by hematoxylin/eosin staining-based assay; how it was run: as §4
Mus musculus [15] = assay: In vivo inhibition of myeloperoxidase activity in colon homogenates of DSS-induced acute colitis C57BL/6 mouse model at 7.5 to 30 mg/kg, ip qd administered on day 6 to 12 post DSS-challenge measured on day 13
How it was run: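 Day 13 colons from DSS-colitic male C57BL/6 mice (2.0% DSS for 5 days; ip daily days 6–12; n = 8) were homogenized in 0.5% HTAB (1 mL/100 mg) and spun 19000g 15 min at 4 °C. Supernatant was mixed with 50 mmol pH 6.0 phosphate buffer containing 0.0005% o-dianisidine and 0.1% H2O2. Rate of OD460 change at 25 °C was read and expressed as units/g wet tissue.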

Mus musculus [16] = assay: Antiapoptotic activity in C57BL/6 mouse assessed as reduction of DSS-induced cleaved caspase-3 level in colon at 7.5 to 30 mg/kg, ip qd administered on day 6 to 12 post DSS-challenge measured on day 13 by Western blotting analysis; how it was run: as §5

O=C(O[C@@H]1O[C@@H]2COC(=O)c3cc(O)c(O)c(O)c3-c3c(cc(O)c(O)c3O)C(=O)O[C@H]([C@H]1O)[C@@H]2O)c1cc(O)c(O)c(O)c1
Activity (Mus musculus [1]): Dose-dependent effect | Activity (Mus musculus [2]): inactive | inhibition (Mus musculus [3]): Active | Activity (Mus musculus [4]): Active | Activity (Mus musculus [5]): Active | Activity (Mus musculus [6]): Active | Activity (Mus musculus [7]): Active | Activity (Mus musculus [8]): Dose-dependent effect | Activity (Mus musculus [9]): Active | Activity (Mus musculus [10]): Active | Activity (Mus musculus [11]): Dose-dependent effect | Activity (Mus musculus [12]): Active | inhibition (Mus musculus [13]): Dose-dependent effect | Activity (Mus musculus [14]): Active | inhibition (Mus musculus [15]): Active | Activity (Mus musculus [16]): Active
